Tested on: HEK-293T
Assay: Multiplex assay against HEK293T;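 as to Population Tubulin-Different-Phenotype (%): share of the cells with healthy nuclei that show this phenotype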
Format: toxicity, cell-based
Conditions: human
Summary of the method: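 On a CQ1 microscope at 37°C and 5% CO2, live cells were imaged after compound addition. They had been stained at seeding with Hoechst33342, BioTracker Green Microtubule Cytoskeleton Dye, MitoTracker Red and Annexin V Alexa Fluor 680. CellPathfinder machine-learning gating assigned cells to Hoechst high-intensity objects or normal cells, normal cells to healthy, pyknosed or fragmented nuclei, and pyknosed cells to mitotic or apoptotic. Tubulin, mitochondrial-mass and membrane-permeability phenotypes are per cents of healthy-nucleus cells.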

[1] = 12 h, 1 µM, compound concentration 1 uM, replicate 1
[2] = 12 h, 1 µM, compound concentration 1 uM, replicate 2
[3] = 12 h, 10 µM, compound concentration 10 uM, replicate 1
[4] = 12 h, 10 µM, compound concentration 10 uM, replicate 2
[5] = 24 h, 1 µM, compound concentration 1 uM, replicate 1
[6] = 24 h, 1 µM, compound concentration 1 uM, replicate 2
[7] = 24 h, 10 µM, compound concentration 10 uM, replicate 1
[8] = 24 h, 10 µM, compound concentration 10 uM, replicate 2
[9] = 48 h, 1 µM, compound concentration 1 uM, replicate 1
[10] = 48 h, 1 µM, compound concentration 1 uM, replicate 2
[11] = 48 h, 10 µM, compound concentration 10 uM, replicate 1
[12] = 48 h, 10 µM, compound concentration 10 uM, replicate 2

Structure (SMILES): CN1C2CCC1CC(OC(c1ccc(F)cc1)c1ccc(F)cc1)C2.Cl (stereo unspecified)
- Population Apoptotic (%) [1]: 50%
- Population Fragmented Nuclei (%) [1]: 12%
- Population Healthy Nuclei (%) [1]: 27%
- Population Hoechst High Intensity Objects (%) [1]: 12%
- Population Membrane Permeable-Phenotype (%) [1]: 2%
- Population Mitochondria Different-Phenotype (%) [1]: 84%
- Population Mitotic Cells (%) [1]: 50%
- Population Normal (%) [1]: 87%
- Population Pyknosed Nuclei (%) [1]: 60%
- Population Tubulin-Different-Phenotype (%) [1]: 58%
- Total Cell Count [1]: 303
- Population Apoptotic (%) [2]: 18%
- Population Fragmented Nuclei (%) [2]: 2%
- Population Healthy Nuclei (%) [2]: 43%
- Population Hoechst High Intensity Objects (%) [2]: 3%
- Population Membrane Permeable-Phenotype (%) [2]: 18%
- Population Mitochondria Different-Phenotype (%) [2]: 35%
- Population Mitotic Cells (%) [2]: 81%
- Population Normal (%) [2]: 96%
- Population Pyknosed Nuclei (%) [2]: 54%
- Population Tubulin-Different-Phenotype (%) [2]: 56%
- Total Cell Count [2]: 252
- Population Apoptotic (%) [3]: 80%
- Population Fragmented Nuclei (%) [3]: 9%
- Population Healthy Nuclei (%) [3]: 25%
- Population Hoechst High Intensity Objects (%) [3]: 13%
- Population Membrane Permeable-Phenotype (%) [3]: 1%
- Population Mitochondria Different-Phenotype (%) [3]: 100%
- Population Mitotic Cells (%) [3]: 19%
- Population Normal (%) [3]: 86%
- Population Pyknosed Nuclei (%) [3]: 65%
- Population Tubulin-Different-Phenotype (%) [3]: 98%
- Total Cell Count [3]: 280
- Population Apoptotic (%) [4]: 63%
- Population Fragmented Nuclei (%) [4]: 3%
- Population Healthy Nuclei (%) [4]: 21%
- Population Hoechst High Intensity Objects (%) [4]: 6%
- Population Membrane Permeable-Phenotype (%) [4]: 2%
- Population Mitochondria Different-Phenotype (%) [4]: 92%
- Population Mitotic Cells (%) [4]: 36%
- Population Normal (%) [4]: 93%
- Population Pyknosed Nuclei (%) [4]: 74%
- Population Tubulin-Different-Phenotype (%) [4]: 95%
- Total Cell Count [4]: 201
- Population Apoptotic (%) [5]: 48%
- Population Fragmented Nuclei (%) [5]: 15%
- Population Healthy Nuclei (%) [5]: 19%
- Population Hoechst High Intensity Objects (%) [5]: 14%
- Population Membrane Permeable-Phenotype (%) [5]: 10%
- Population Mitochondria Different-Phenotype (%) [5]: 76%
- Population Mitotic Cells (%) [5]: 51%
- Population Normal (%) [5]: 85%
- Population Pyknosed Nuclei (%) [5]: 64%
- Total Cell Count [5]: 295
- Population Apoptotic (%) [6]: 22%
- Population Fragmented Nuclei (%) [6]: 4%
- Population Healthy Nuclei (%) [6]: 49%
- Population Hoechst High Intensity Objects (%) [6]: 1%
- Population Membrane Permeable-Phenotype (%) [6]: 12%
- Population Mitochondria Different-Phenotype (%) [6]: 35%
- Population Mitotic Cells (%) [6]: 77%
- Population Normal (%) [6]: 98%
- Population Pyknosed Nuclei (%) [6]: 46%
- Population Tubulin-Different-Phenotype (%) [6]: 64%
- Total Cell Count [6]: 305
- Population Apoptotic (%) [7]: 79%
- Population Fragmented Nuclei (%) [7]: 16%
- Population Healthy Nuclei (%) [7]: 13%
- Population Hoechst High Intensity Objects (%) [7]: 20%
- Population Membrane Permeable-Phenotype (%) [7]: 3%
- Population Mitochondria Different-Phenotype (%) [7]: 100%
- Population Mitotic Cells (%) [7]: 20%
- Population Normal (%) [7]: 79%
- Population Pyknosed Nuclei (%) [7]: 70%
- Population Tubulin-Different-Phenotype (%) [7]: 96%
- Total Cell Count [7]: 292
- Population Apoptotic (%) [8]: 88%
- Population Fragmented Nuclei (%) [8]: 3%
- Population Healthy Nuclei (%) [8]: 28%
- Population Hoechst High Intensity Objects (%) [8]: 7%
- Population Membrane Permeable-Phenotype (%) [8]: 1%
- Population Mitochondria Different-Phenotype (%) [8]: 96%
- Population Mitotic Cells (%) [8]: 11%
- Population Normal (%) [8]: 92%
- Population Pyknosed Nuclei (%) [8]: 67%
- Population Tubulin-Different-Phenotype (%) [8]: 86%
- Total Cell Count [8]: 190
- Population Apoptotic (%) [9]: 47%
- Population Fragmented Nuclei (%) [9]: 20%
- Population Healthy Nuclei (%) [9]: 21%
- Population Hoechst High Intensity Objects (%) [9]: 19%
- Population Membrane Permeable-Phenotype (%) [9]: 7%
- Population Mitochondria Different-Phenotype (%) [9]: 53%
- Population Mitotic Cells (%) [9]: 52%
- Population Normal (%) [9]: 80%
- Population Pyknosed Nuclei (%) [9]: 58%
- Population Tubulin-Different-Phenotype (%) [9]: 67%
- Total Cell Count [9]: 329
- Population Apoptotic (%) [10]: 11%
- Population Fragmented Nuclei (%) [10]: 4%
- Population Healthy Nuclei (%) [10]: 77%
- Population Hoechst High Intensity Objects (%) [10]: 2%
- Population Membrane Permeable-Phenotype (%) [10]: 15%
- Population Mitochondria Different-Phenotype (%) [10]: 15%
- Population Mitotic Cells (%) [10]: 89%
- Population Normal (%) [10]: 97%
- Population Pyknosed Nuclei (%) [10]: 18%
- Population Tubulin-Different-Phenotype (%) [10]: 52%
- Total Cell Count [10]: 565
- Population Apoptotic (%) [11]: 78%
- Population Fragmented Nuclei (%) [11]: 21%
- Population Healthy Nuclei (%) [11]: 8%
- Population Hoechst High Intensity Objects (%) [11]: 21%
- Population Membrane Permeable-Phenotype (%) [11]: 0%
- Population Mitochondria Different-Phenotype (%) [11]: 100%
- Population Mitotic Cells (%) [11]: 21%
- Population Normal (%) [11]: 78%
- Population Pyknosed Nuclei (%) [11]: 69%
- Population Tubulin-Different-Phenotype (%) [11]: 95%
- Total Cell Count [11]: 285
- Population Apoptotic (%) [12]: 75%
- Population Fragmented Nuclei (%) [12]: 9%
- Population Healthy Nuclei (%) [12]: 55%
- Population Hoechst High Intensity Objects (%) [12]: 10%
- Population Membrane Permeable-Phenotype (%) [12]: 1%
- Population Mitochondria Different-Phenotype (%) [12]: 96%
- Population Mitotic Cells (%) [12]: 24%
- Population Normal (%) [12]: 89%
- Population Pyknosed Nuclei (%) [12]: 34%
- Population Tubulin-Different-Phenotype (%) [12]: 85%
- Total Cell Count [12]: 207
